In ChEMBL document CHEMBL2169846, “Design and synthesis of Pictet-Spengler condensation products that exhibit oncogenic-RAS synthetic lethality and induce non-apoptotic cell death” (Bioorg Med Chem Lett, 2012):
The source made the active and inactive calls. The calls are words filed in the database; no cut-off is given here.

Tests used:
[1] = Stability of the compound assessed as GSH adduct formation after 24 hrs by mass spectroscopy; type: physicochemical
BJeH [2] = assay: Induction of apoptosis in human BJeH cells expressing wild type RAS assessed as caspase 7 activation after 28 hrs by Apo-One assay; type: functional, cell-based
Method in brief: (§1)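 BJ-TERT and BJ-TERT/LT/ST/RAS(V12) cells given compound as a two-fold, 14-point dilution series for 28 h. Alamar blue then added for viability, and caspase 3/7 activation detected by Apo-ONE in the same wells.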

[3] = Stability of the compound in phosphate buffered saline after 24 hrs by mass spectroscopy; type: physicochemical; conditions: buffer
BJeLR [4] = assay: Induction of apoptosis in human BJeLR cells expressing RAS G12V mutant assessed as caspase 7 activation after 28 hrs by Apo-One assay; type: functional, cell-based; method in brief: as §1
[5] = target: E3 ubiquitin-protein ligase Mdm2 (Homo sapiens) (UniProt Q00987); assay: Inhibition of wild type Mdm2 at 20 ug/mL after 2 hrs by cell-based luciferase assay
[6] = test system: E3 ubiquitin-protein ligase Mdm2 (Homo sapiens), Q00987 [C464A]; assay: Inhibition of Mdm2 C464A mutant at 20 ug/mL after 2 hrs by cell-based luciferase assay
RKO = assay: Cytotoxicity against human RKO cells after 48 hrs by alamar blue assay; type: functional; conditions: read-out: LC50 (the source's name)
[7] = Cytotoxicity against human HT1299 cells after 48 hrs by alamar blue assay; type: functional; conditions: HT1299, 48 h, read-out: LC50 (the source's name)
[8] = Cytotoxicity against human BJeH cells expressing wild type RAS after 48 hrs by alamar blue assay; type: functional, cell-based; conditions: read-out: LC50 (the source's name)
[9] = Cytotoxicity against human BJeLR cells expressing RAS G12V mutant after 48 hrs by alamar blue assay; type: functional, cell-based; conditions: read-out: LC50 (the source's name)
MCF7 = assay: Cytotoxicity against human MCF7 cells at 20 ug/mL after 48 hrs by alamar blue assay; type: functional, cell-based
Method in brief: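 Each cell line exposed for 48 h to a 2-fold, 12-point dilution series beginning at 20 µg/mL. Viability by Alamar blue; LC50 derived from the curves.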

[10] = Ratio of MEL24 LC50 to compound LC50 for human BJeLR cells expressing RAS G12V mutant; type: functional
[11] = Cytotoxicity against human BJeH cells expressing wild type RAS; type: functional; conditions: read-out: LC50 (the source's name)
[12] = Cytotoxicity against human BJeH-LT cells expressing wild type RAS; type: functional; conditions: read-out: LC50 (the source's name)
[13] = Cytotoxicity against human BJeLR cells expressing RAS G12V mutant; type: functional; conditions: read-out: LC50 (the source's name)
[14] = Cytotoxicity against human DRD cells expressing RAS G12V mutant; type: functional; conditions: read-out: LC50 (the source's name)
[15] = Growth inhibition of human BJeH cells expressing wild type RAS relative to control; type: functional
Method in brief: (§2)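 Four cell lines treated for 48 h in a two-fold, 7-point dilution series. Viability by Alamar blue reading. LC50 and maximum growth-inhibitory efficacy were tabulated as ± SEM of triplicates.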

[16] = Growth inhibition of human BJeH-LT cells expressing wild type RAS relative to control; type: functional; method in brief: as §2
[17] = Growth inhibition of human BJeLR cells expressing RAS G12V mutant relative to control; type: functional; method in brief: as §2
[18] = Growth inhibition of human DRD cells expressing RAS G12V mutant relative to control; type: functional; method in brief: as §2
[19] = Selectivity ratio of LC50 for human BJeH cells to LC50 for human BJeLR cells expressing RAS G12V mutant; type: functional
Method in brief: (§3)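 LC50 of BJ-TERT divided by LC50 of the RAS(V12)-transformed line or of DRD cells.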

[20] = Selectivity ratio of LC50 for human BJeH cells to LC50 for human DRD cells; type: functional; method in brief: as §3
BJeLR [21] = assay: Cytotoxicity against human BJeLR cells expressing RAS G12V mutant at 30 uM at 12 hrs by trypan blue staining; type: functional, cell-based
Method in brief: (§4)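 Time-course in BJ-TERT/LT/ST/RAS^V12 cells exposed for the designated times to erastin (10 µM), test compound (30 µM) or RSL3 (0.57 µM) to follow onset of death. Data representative of duplicate experiments.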

BJeLR [22] = assay: Cytotoxicity against human BJeLR cells expressing RAS G12V mutant at 30 uM at 24 hrs by trypan blue staining; type: functional, cell-based; method in brief: as §4
BJeH [23] = assay: Cytotoxicity against human BJeH cells expressing wild type RAS at 30 uM after 24 hrs by trypan blue staining; type: functional, cell-based
BJeLR [24] = assay: Cytotoxicity against human BJeLR cells expressing RAS G12V mutant at high concentration after 28 hrs by alamar blue assay; type: functional, cell-based
Method in brief: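 BJ-TERT/LT/ST/RAS^V12 cells treated for 28 h across a two-fold, 14-point dilution series. Viability was read by Alamar blue, and caspase 3/7 activation was detected by Apo-ONE in the same cells.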

BJeLR [25] = assay: Induction of apoptosis in human BJeLR cells expressing RAS G12V mutant assessed as caspase 3 activation after 28 hrs by Apo-One assay; type: functional, cell-based; method in brief: as §1
BJeH [26] = assay: Induction of apoptosis in human BJeH cells expressing wild type RAS assessed as caspase 3 activation after 28 hrs by Apo-One assay; type: functional, cell-based; method in brief: as §1
HT-1080 [27] = assay: Cytotoxicity against human HT1080 after 48 hrs by alamar blue assay in presence of z-VAD-fmk; type: functional, cell-based
Method in brief: (§5)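 HT1080 cells given the test compound together with a rescue agent: deferoxamine 152 µM, α-tocopherol 100 µM, z-VAD-fmk 45 µM or Boc-D-fmk 50 µM. Viability read out afterwards.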

HT-1080 [28] = assay: Cytotoxicity against human HT1080 after 48 hrs by alamar blue assay in presence of Boc-D-fmk; type: functional, cell-based; method in brief: as §5
HT-1080 [29] = assay: Cytotoxicity against human HT1080 after 48 hrs by alamar blue assay in presence of deferoxamine; type: functional, cell-based; method in brief: as §5
HT-1080 [30] = assay: Cytotoxicity against human HT1080 after 48 hrs by alamar blue assay in presence of alpha-tocopherol; type: functional, cell-based; method in brief: as §5
BJeH [31] = assay: Induction of reactive oxygen species production in human BJeH cells expressing wild type RAS after 18 hrs by DCF-based flow cytometric analysis; type: functional, cell-based
BJeLR [32] = assay: Induction of reactive oxygen species production in human BJeLR cells expressing RAS G12V mutant after 18 hrs by DCF-based flow cytometric analysis; type: functional, cell-based

E3 ubiquitin-protein ligase Mdm2 (Homo sapiens), Q00987 [C464A], sequence (Q00987 whole entry C464A): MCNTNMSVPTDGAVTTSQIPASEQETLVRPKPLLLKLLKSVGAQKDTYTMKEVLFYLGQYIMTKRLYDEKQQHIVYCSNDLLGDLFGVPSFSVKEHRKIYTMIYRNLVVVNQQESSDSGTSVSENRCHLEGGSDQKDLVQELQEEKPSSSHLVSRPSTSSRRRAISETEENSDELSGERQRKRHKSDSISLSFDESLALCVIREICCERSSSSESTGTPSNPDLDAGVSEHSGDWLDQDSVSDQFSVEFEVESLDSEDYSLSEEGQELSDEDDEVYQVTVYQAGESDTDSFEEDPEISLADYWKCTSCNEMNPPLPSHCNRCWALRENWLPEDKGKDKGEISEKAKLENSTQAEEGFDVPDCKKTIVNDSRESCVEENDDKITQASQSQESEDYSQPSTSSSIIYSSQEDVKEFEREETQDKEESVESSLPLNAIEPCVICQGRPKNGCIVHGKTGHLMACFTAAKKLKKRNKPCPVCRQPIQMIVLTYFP
E3 ubiquitin-protein ligase Mdm2 (Homo sapiens), sequence (Q00987 whole entry, looked up): as the sequence (Q00987 whole entry C464A) above, with A464C counted along it

CCOC(=O)C1c2c(c3ccccc3n2C)CCN1C(=O)OC (centres undefined)
Stability [1]: Stable
Activity (BJeH [2]): inactive
Stability [3]: Stable
Activity (BJeLR [4]): inactive
inhibition [5]: inactive
inhibition [6]: inactive
CC50 (RKO): 31.6 µM
CC50 [7]: 30 µM
CC50 [8]: 63.2 µM
CC50 [9]: 6.3 µM
Activity (MCF7): inactive
Ratio [10]: 4
CC50 [11]: 179 µM
CC50 [12]: 266 µM
CC50 [13]: 20.3 µM
CC50 [14]: 102 µM
growth inhibition (GI) [15]: 22.1%
growth inhibition (GI) [16]: 8.5%
growth inhibition (GI) [17]: 98.7%
growth inhibition (GI) [18]: 67%
Ratio [19]: 10
Ratio [20]: 3
Activity (BJeLR [21]): Active
Activity (BJeLR [22]): Active
Activity (BJeH [23]): inactive
Activity (BJeLR [24]): Active
Activity (BJeLR [25]): inactive
Activity (BJeH [26]): inactive
Activity (HT-1080 [27]): Active
Activity (HT-1080 [28]): Active
Activity (HT-1080 [29]): inactive
Activity (HT-1080 [30]): inactive
Activity (BJeH [31]): Active
Activity (BJeLR [32]): Active
